Published values collected from several papers.
Protocols differ between the studies behind these lines.
Target: Rho-associated protein kinase 1 (ROCK1, Homo sapiens, UniProt Q13464)

| Structure (SMILES) | read-out | technique | tested at | remaining binding [%] |
| --- | --- | --- | --- | --- |
| O=C(NCCCN1CCOCC1)c1ccc(Nc2nccc(-c3cc4ccccc4s3)n2)cc1 | binding | competition with immobilised ligand | 1 µM | 54 |
| C=CC(=O)N1CCC(C(=O)NCC(=O)N2CCN(c3nc(-c4cnc(N)nc4C(F)F)nc(N4CCOCC4)n3)CC2)CC1 | binding | competition with immobilised ligand | 1 µM | 100 |
| CS(=O)(=O)N1CCCC(NC(=O)[C@H](CCC2CCCCC2)NC(=O)c2ccc(CNC(=O)c3cnc4ccccn34)cc2)C1 (stereo partly shown) | cell-free assay | competition with immobilised ligand | 0.1 µM | 100 |
| O=C(Nc1c[nH]nc1C(=O)NC1CCNCC1)c1cc(F)cc(F)c1 | binding | competition with immobilised ligand | 1 µM | 98 |
| CCN1CCN(Cc2ccc(C(=O)Nc3ccc(C)c(Oc4ccc5c(c4)CC(=O)N5)c3)cc2C(F)(F)F)CC1 | binding | competition with immobilised ligand | 1 µM | 69 |
| O=C(NCCCN1CCOCC1)c1ccc(Nc2ncc(Cl)c(-c3ccc(Cl)s3)n2)cc1 | binding | competition with immobilised ligand | 1 µM | 90 |
| N[C@@H]1CCN(c2nccc(-c3cnn4ncccc34)n2)C1 | binding |  | 1 µM | 94 |
| CCCOc1ccc([C@H]2[C@H](C(=O)O)[C@@H](c3ccc4c(c3)OCO4)CN2CC(=O)Nc2c(CC)cccc2CC)cc1 | cell-free assay | competition with immobilised ligand | 1 µM | 65 |
| CN(C)c1nccc(-c2cnc3ncccn23)n1 | binding |  | 1 µM | 74 |
| C[C@@H](c1ccc(-n2cnc3c(N)ncnc32)cc1)N1CCc2nn(C)c(Cc3ccccc3)c2C1=O | binding | competition with immobilised ligand | 0.1 µM | 85 |
| O=C(c1ccc(Nc2ncc(Cl)c(-c3ccc(Cl)s3)n2)cc1)N1CCC(N2CCCC2)CC1 | binding | competition with immobilised ligand | 1 µM | 4.9 |
| CN(CCCC(F)(F)F)c1nccc(-c2cnn3ncccc23)n1 | binding |  | 1 µM | 100 |
| CC(C)CC(=O)N1CCc2nc(-c3ccc(Br)cc3)nc(N(C)Cc3ccccc3)c2C1 | cell-free assay | competition with immobilised ligand | 0.1 µM | 78 |
| CN(c1nccc(-c2cnn3ncccc23)n1)C1CC1 | binding |  | 1 µM | 100 |
| CO[C@H]1CC[C@H](CNc2ccc(S(=O)(=O)NC(=O)c3ccc(N4CCN(CC5=C(c6ccc(Cl)cc6)CC(C)(C)CC5)CC4)cc3Oc3cnc4[nH]ccc4c3)cc2[N+](=O)[O-])CC1 | cell-free assay | competition with immobilised ligand | 1 µM | 70 |
| COc1cnc(Nc2cccc(S(N)(=O)=O)c2)nc1N1CCN(c2ccccc2)C(=O)C1 | binding | competition with immobilised ligand | 1 µM | 43 |
| CC(=O)c1c(NS(C)(=O)=O)c2cc(-c3ccc(Cl)cc3)c(-c3ccc(Cl)cc3Cl)nc2n(C)c1=O | cell-free assay | competition with immobilised ligand | 1 µM | 85 |
| C[C@@H]1CCN(c2nccc(-c3cnn4ncccc34)n2)C1 | binding |  | 1 µM | 86 |
| O=C(O)c1cc(-c2ccc(C3CCNCC3)cc2)c2ccc(-c3ccc(C(F)(F)F)cc3)cc2c1 | cell-free assay | competition with immobilised ligand | 1 µM | 100 |
| FC(F)(F)Oc1cccc(-c2cnc3ccc(-c4ccncc4)nn23)c1 | binding | competition with immobilised ligand | 5 µM | 42 |
| C[C@H](c1ccc(F)cc1)N(Cc1cccc(C(=O)O)c1)C(=O)c1cnc2ccccc2c1 | cell-free assay | competition with immobilised ligand | 1 µM | 100 |
| COc1ccnn2ncc(-c3ccnc(N(C)C)n3)c12 | binding |  | 1 µM | 93 |
